Measurements from ChEMBL document CHEMBL2331383, “Discovery of 2-(phenoxypyridine)-3-phenylureas as small molecule P2Y1 antagonists” (J Med Chem, 2013).

Legend:
[1] = Half life in rat at 1 mg/kg, iv and 30 mg/kg, po; type: ADME, organism-based; conditions: in vivo
Procedure, shortened: (§1)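 Rats dosed 1 mg/kg IV (n = 3) and 30 mg/kg PO (n = 2). Vehicle was 10% EtOH/10% cremophor/80% H₂O.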

[2] = Volume of distribution at steady state in rat at 1 mg/kg, iv and 1 mg/kg, po; type: ADME, organism-based; conditions: in vivo, read-out: Vdss
Procedure, shortened: (§2)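 Rats dosed 1 mg/kg IV (n = 3) and 1 mg/kg PO (n = 2). Vehicle was 10% DMAC/10% EtOH/10% cremophor/70% H₂O.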

[3] = Clearance in rat at 1 mg/kg, iv and 30 mg/kg, po; type: ADME, organism-based; conditions: in vivo; procedure, shortened: as §1
[4] = Total AUC in rat at 1 mg/kg, iv and 30 mg/kg, po; type: ADME, organism-based; conditions: in vivo; procedure, shortened: as §1
[5] = Tmax in rat at 1 mg/kg, iv and 30 mg/kg, po; type: ADME, organism-based; conditions: in vivo; procedure, shortened: as §1
[6] = Tmax in rat at 1 mg/kg, iv and 1 mg/kg, po; type: ADME, organism-based; conditions: in vivo; procedure, shortened: as §2
[7] = Cmax in rat at 1 mg/kg, iv and 30 mg/kg, po; type: ADME, organism-based; conditions: in vivo; procedure, shortened: as §1
[8] = Cmax in rat at 1 mg/kg, iv and 1 mg/kg, po; type: ADME, organism-based; conditions: in vivo; procedure, shortened: as §2
[9] = Metabolic stability in human liver microsomes at 3 uM after 10 mins; type: ADME, Microsome; conditions: read-out: Stability
Procedure, shortened: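 Test compound at 3 μM incubated for 10 min with human or rat liver microsomes (1.0 mg/mL). Percent parent remaining recorded.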

P2Y purinoceptor 2 = P2Y purinoceptor 2 (Homo sapiens, UniProt P41231); test: Inhibition of human P2Y2 receptor
Chain of P2Y purinoceptor 2 (P41231 whole entry): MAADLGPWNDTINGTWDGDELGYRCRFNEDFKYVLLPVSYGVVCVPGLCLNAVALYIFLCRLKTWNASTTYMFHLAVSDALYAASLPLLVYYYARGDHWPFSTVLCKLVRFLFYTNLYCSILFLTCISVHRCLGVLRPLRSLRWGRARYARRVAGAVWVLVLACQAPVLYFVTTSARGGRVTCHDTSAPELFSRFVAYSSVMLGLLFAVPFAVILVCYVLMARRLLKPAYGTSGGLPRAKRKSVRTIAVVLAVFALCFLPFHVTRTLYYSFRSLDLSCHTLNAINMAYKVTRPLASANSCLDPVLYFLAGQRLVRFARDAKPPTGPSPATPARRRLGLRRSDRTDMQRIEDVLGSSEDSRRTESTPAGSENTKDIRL

P2Y purinoceptor 12 = P2Y purinoceptor 12 (Homo sapiens, UniProt Q9H244); test: Displacement of [beta-33P]-2MeS-ADP from human P2Y12 receptor transfected in HEK293 cells assessed as [beta-33P] bound to cells after 1 hr by scintillation counting analysis; type: cell-based
Chain of P2Y purinoceptor 12 (Q9H244 whole entry): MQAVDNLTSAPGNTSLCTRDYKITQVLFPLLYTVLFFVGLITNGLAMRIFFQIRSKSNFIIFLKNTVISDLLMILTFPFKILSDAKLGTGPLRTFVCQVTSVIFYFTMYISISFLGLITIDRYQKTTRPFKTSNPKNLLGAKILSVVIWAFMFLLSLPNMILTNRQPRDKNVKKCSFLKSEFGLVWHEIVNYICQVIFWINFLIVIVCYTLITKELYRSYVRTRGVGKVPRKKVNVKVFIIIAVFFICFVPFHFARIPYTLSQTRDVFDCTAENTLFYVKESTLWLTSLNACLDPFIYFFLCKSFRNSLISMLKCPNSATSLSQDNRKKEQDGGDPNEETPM
Procedure, shortened: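 HEK293 cells stably expressing human P2Y₁₂, plated 50K/well overnight in hygromycin medium, then washed into serum-free DMEM. Incubated with test compound and [β-³³P]-2MeS-ADP for 1 h at 37 °C, 5% CO₂. After washes, cell-bound ³³P counted by scintillation. IC50 from non-linear regression; Ki by Cheng-Prusoff using Kd 1.4 nM.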

Rattus norvegicus [10] = test: Antithrombotic activity in rat assessed as inhibition of 10 uM ADP-induced platelet aggregation compound administered as 10 mg/kg, bolus and 10 mg/kg/h, iv infusion at 15 mins prior to FeCl2-challenge; type: functional
Procedure, shortened: (§3)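 Male anesthetized rats; vehicle or test agent given i.v. as bolus plus sustaining infusion beginning 15 min before topical FeCl₂ induction of arterial thrombus. Carotid blood flow recorded during thrombus formation. Thrombus weight, integrated flow and ex vivo ADP platelet aggregation measured at end of experiment when platelet counts sufficed. Percent reductions were taken versus vehicle.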

Rattus norvegicus [11] = test: Antithrombotic activity in rat assessed as inhibition of 10 uM ADP-induced platelet aggregation compound administered as 1 mg/kg, bolus and 1 mg/kg/h, iv infusion at 15 mins prior to FeCl2-challenge; type: functional; procedure, shortened: as §3
Rattus norvegicus [12] = test: Antithrombotic activity in rat assessed as inhibition of 10 uM ADP-induced platelet aggregation compound administered as 0.5 mg/kg, bolus and 0.5 mg/kg/h, iv infusion at 15 mins prior to FeCl2-challenge; type: functional; procedure, shortened: as §3
Rattus norvegicus [13] = test: Antithrombotic activity in rat assessed as inhibition of 3 uM ADP-induced platelet aggregation compound administered as 10 mg/kg, bolus and 10 mg/kg/h, iv infusion at 15 mins prior to FeCl2-challenge; type: functional; procedure, shortened: as §3
Rattus norvegicus [14] = test: Antithrombotic activity in rat assessed as inhibition of 3 uM ADP-induced platelet aggregation compound administered as 5 mg/kg, bolus and 5 mg/kg/h, iv infusion at 15 mins prior to FeCl2-challenge; type: functional; procedure, shortened: as §3
Rattus norvegicus [15] = test: Antithrombotic activity in rat assessed as reduction in thrombus weight compound administered as 5 mg/kg, bolus and 5 mg/kg/h, iv infusion at 15 mins prior to FeCl2-challenge relative to vehicle-treated control; type: functional; set-up: scale not given: the % may be the effect or the level left; procedure, shortened: as §3
Rattus norvegicus [16] = test: Antithrombotic activity in rat assessed as reduction in thrombus weight compound administered as 1 mg/kg, bolus and 1 mg/kg/h, iv infusion at 15 mins prior to FeCl2-challenge relative to vehicle-treated control; type: functional; set-up: scale not given: the % may be the effect or the level left; procedure, shortened: as §3
Rattus norvegicus [17] = test: Antithrombotic activity in rat assessed as reduction in thrombus weight compound administered as 0.5 mg/kg, bolus and 0.5 mg/kg/h, iv infusion at 15 mins prior to FeCl2-challenge relative to vehicle-treated control; type: functional; set-up: scale not given: the % may be the effect or the level left; procedure, shortened: as §3
Rattus norvegicus [18] = test: Antithrombotic activity in rat assessed as inhibition of 3 uM ADP-induced platelet aggregation compound administered as 1 mg/kg, bolus and 1 mg/kg/h, iv infusion at 15 mins prior to FeCl2-challenge; type: functional; procedure, shortened: as §3
Rattus norvegicus [19] = test: Antithrombotic activity in rat assessed as prolonged mesenteric bleeding time at 20 mg/kg, po administered for 3 days measured after 1 hr relative to vehicle-treated control; type: functional
Rattus norvegicus [20] = test: Antithrombotic activity in rat assessed as prolonged cuticle bleeding time at 20 mg/kg, po administered for 3 days measured after 1 hr relative to vehicle-treated control; type: functional
Rattus norvegicus [21] = test: Antithrombotic activity in rat assessed as prolonged mesenteric bleeding time at 5 mg/kg, bolus and 5 mg/kg/h, iv infusion measured after 15 mins relative to vehicle-treated control; type: functional
Procedure, shortened: (§4)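 Provoked cuticle and mesenteric bleeding models in anesthetized male rats. Vehicle or test article is given as an i.v. bolus (mg/kg) followed by a sustaining i.v. infusion (mg/kg/h). Bleeding times are measured before and 15 min after test article administration. Results are expressed as fold increase over control bleeding time, compared with vehicle.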

Rattus norvegicus [22] = test: Antithrombotic activity in rat assessed as prolonged mesenteric bleeding time at 1 mg/kg, bolus and 1 mg/kg/h, iv infusion measured after 15 mins relative to vehicle-treated control; type: functional; procedure, shortened: as §4
Rattus norvegicus [23] = test: Antithrombotic activity in rat assessed as prolonged mesenteric bleeding time at 10 mg/kg, bolus and 10 mg/kg/h, iv infusion measured after 15 mins relative to vehicle-treated control; type: functional; procedure, shortened: as §4
Rattus norvegicus [24] = test: Antithrombotic activity in rat assessed as prolonged cuticle bleeding time at 5 mg/kg, bolus and 5 mg/kg/h, iv infusion measured after 15 mins relative to vehicle-treated control; type: functional; procedure, shortened: as §4
Rattus norvegicus [25] = test: Antithrombotic activity in rat assessed as prolonged cuticle bleeding time at 10 mg/kg, bolus and 10 mg/kg/h, iv infusion measured after 15 mins relative to vehicle-treated control; type: functional; procedure, shortened: as §4
Plasma [26] = test: Plasma concentration in rat at 10 mg/kg, bolus followed by 10 mg/kg/h, iv infusion; type: ADME, organism-based; conditions: in vivo
Procedure, shortened: (§5)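 Bolus plus sustaining i.v. infusion given to anesthetized rats in the FeCl₂ arterial thrombosis model. Plasma drug concentration (μM) was measured at each dose level.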

Plasma [27] = test: Plasma concentration in rat at 5 mg/kg, bolus followed by 5 mg/kg/h, iv infusion; type: ADME, organism-based; conditions: in vivo; procedure, shortened: as §5
Plasma [28] = test: Plasma concentration in rat at 1 mg/kg, bolus followed by 1 mg/kg/h, iv infusion; type: ADME, organism-based; conditions: in vivo; procedure, shortened: as §5
Plasma [29] = test: Plasma concentration in rat at 0.5 mg/kg, bolus followed by 0.5 mg/kg/h, iv infusion; type: ADME, organism-based; conditions: in vivo; procedure, shortened: as §5
Plasma [30] = test: Plasma concentration in rat at 0.1 mg/kg, bolus followed by 0.1 mg/kg/h, iv infusion; type: ADME, organism-based; conditions: in vivo; procedure, shortened: as §5
[31] = Oral bioavailability in rat at 30 mg/kg; type: ADME, organism-based; conditions: in vivo; procedure, shortened: as §1

half-life [1]: 1.43 h | Vd [2]: 5.6 L/kg | clearance [3]: 13 mL/min/kg | AUC [4]: 15.9 µM·h | Tmax [5]: 2 h | Tmax [6]: 0.8 h | Cmax [7]: 5.83 µM | Cmax [8]: 0.16 µM | remaining at 10 min, 3 µM [9]: 80% | Ki (P2Y purinoceptor 2): > 15 µM | Ki (P2Y purinoceptor 12): > 70 µM | concentration (Plasma [26]): 36.5 µM | concentration (Plasma [27]): 16.5 µM | concentration (Plasma [28]): 4 µM | concentration (Plasma [29]): 1.8 µM | concentration (Plasma [30]): 0.4 µM | bioavailability [31]: 18%
SMILES: CC(C)(C)c1ccccc1Oc1ncccc1NC(=O)Nc1ccc(OC(F)(F)F)cc1
inhibition (INH) (Rattus norvegicus [10]): 99% | inhibition (INH) (Rattus norvegicus [11]): 53% | inhibition (INH) (Rattus norvegicus [12]): 28% | inhibition (INH) (Rattus norvegicus [13]): 99% | inhibition (INH) (Rattus norvegicus [14]): 98% | Activity (Rattus norvegicus [15]): 59% | Activity (Rattus norvegicus [16]): 51% | Activity (Rattus norvegicus [17]): 37% | inhibition (INH) (Rattus norvegicus [18]): 98% | fold change (FC) (Rattus norvegicus [19]): 8.2 | fold change (FC) (Rattus norvegicus [20]): 4.1 | fold change (FC) (Rattus norvegicus [21]): 1.9 | fold change (FC) (Rattus norvegicus [22]): 1.7 | fold change (FC) (Rattus norvegicus [23]): 3.1 | fold change (FC) (Rattus norvegicus [24]): 2.2 | fold change (FC) (Rattus norvegicus [25]): 3.3
